ChEMBL document CHEMBL1145833, “Studies on the synthesis and biological properties of non-carrier-added [(125)I and (131)I]-labeled arylalkylidenebisphosphonates: potent bone-seekers for diagnosis and therapy of malignant osseous lesions” (J Med Chem, 2003)

Assays:
Details in all cases: in vivo
Mus musculus [1] = species: Mus musculus; assay: Distribution of compound in lungs tissue of mice after 24 hr injection time was determined; format: ADME, organism-based, Lung
How it was run: (§1)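 Healthy athymic nude mice (balb/c nu/nu, 20–25 g, both sexes) received 50–400 KBq radioiodinated bisphosphonate in 100 µL phosphate buffer pH 6–7 by tail-vein injection. Three animals were sacrificed per time point. Tissues were excised, weighed and gamma-counted. Values are % injected dose per gram tissue, mean ± 1 SD, n = 3.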

Mus musculus [2] = species: Mus musculus; assay: Distribution of compound in skull tissue of mice after 24 hr injection time was determined; format: ADME, organism-based; how it was run: as §1
Mus musculus [3] = species: Mus musculus; assay: Distribution of compound in kidneys tissue of mice after 24 hr injection time was determined; format: ADME, organism-based, Kidney; how it was run: as §1
Mus musculus [4] = species: Mus musculus; assay: Distribution of compound in liver tissue of mice after 24 hr injection time was determined; format: ADME, organism-based; how it was run: as §1
Mus musculus [5] = species: Mus musculus; assay: Distribution of compound in heart tissue of mice after 24 hr injection time was determined; format: ADME, organism-based; how it was run: as §1
Mus musculus [6] = species: Mus musculus; assay: Distribution of compound in intestine tissue of mice after 24 hr injection time was determined; format: ADME, organism-based; how it was run: as §1
Mus musculus [7] = species: Mus musculus; assay: Distribution of compound in spleen tissue of mice after 24 hr injection time was determined; format: ADME, organism-based; how it was run: as §1
Mus musculus [8] = species: Mus musculus; assay: Distribution of compound in stomach tissue of mice after 24 hr injection time was determined; format: ADME, organism-based; how it was run: as §1
Mus musculus [9] = species: Mus musculus; assay: Distribution of compound in thyroid tissue of mice after 24 h injection time was determined; format: ADME, organism-based, Thyroid gland
How it was run: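 Healthy athymic nude balb/c nu/nu mice (20–25 g) received 50–400 KBq radioiodinated bisphosphonate in 100 μL phosphate buffer, pH 6–7, by tail-vein injection. Three animals were sacrificed per time point. Thyroid-containing tissue was excised, weighed and gamma-counted. Values are % of injected dose, mean ± 1 SD of three mice.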

Mus musculus [10] = species: Mus musculus; assay: Distribution of compound in blood tissue of mice after 24 hr injection time was determined; format: ADME, organism-based; how it was run: as §1
Mus musculus [11] = species: Mus musculus; assay: Distribution of compound in femur tissue of mice after 24 hr injection time was determined; format: ADME, organism-based; how it was run: as §1

Injected (Mus musculus [1]): 0.21%
Injected (Mus musculus [2]): 10.36%
Injected (Mus musculus [3]): 0.85%
Injected (Mus musculus [4]): 0.35%
Injected (Mus musculus [5]): 0.06%
Injected (Mus musculus [6]): 0.05%
Injected (Mus musculus [7]): 0.17%
Injected (Mus musculus [8]): 0.04%
Injected (Mus musculus [9]): 0.02%
Injected (Mus musculus [10]): 0.02%
Injected (Mus musculus [11]): 8.84%
SMILES: O=P(O)(O)C(CCc1cccc(I)c1)P(=O)(O)O
